Assay results gathered from unrelated publications.
Lines come from different studies, so protocols differ.
CYP2D6: Cytochrome P450 2D6 (CYP2D6, Homo sapiens, UniProt P10635)

| SMILES | tested on | test | test system | conditions | measurement | value |
| --- | --- | --- | --- | --- | --- | --- |
| COCCc1ccc(OCC(O)CNC(C)C)cc1 (stereo not drawn) | CYP2D6 |  | human, plasma | oral, 100 mg, single dose, healthy volunteers | AUC(0-t) | 758 ng·h/mL |
| CCn1c(=O)c(-c2cc(NC(=O)Nc3ccccc3)c(F)cc2Br)cc2cnc(NC)cc21 |  |  | beagle dog, plasma | oral, 5 mg/kg, single dose | AUC(0-inf) | 4030 ng·h/mL |
| Cc1nc(-c2cnc(NC(C)C)n(C)c2=O)ccc1Oc1ccnc(-c2cnn(C)c2)c1 |  |  | male beagle dog, plasma | oral, 10 mg/kg | AUC(0-t) | 19500 ng·h/mL |
| CNC(=O)c1cc(Oc2ccc(NC(=O)Nc3ccc(Cl)c(C(F)(F)F)c3)cc2)ccn1 | WM 266-4 | cell growth or viability, MTT |  | 1.6 µg, 48 h | viability | 58.5% |
| C[C@@H]1CCC[C@H](n2cnc(-c3cc(Cl)ccc3-n3cc(Cl)nn3)cc2=O)c2cc(ccn2)-c2c(cnn2C(F)F)NC1=O |  |  | male rabbit, plasma | intravenous, 0.8 mg/kg | Vd | 1.4 L/kg |
| O=C(NCCN1CCCC1)c1cc(-c2ccc(CN3CCOCC3)cc2)nc2ccc(F)cc12 |  |  | male beagle dog, blood | oral, 3 mg/kg | half-life | 20 h |
| COC(=O)C1CCN(C(=O)c2cccc(NCc3cnc4nc(N)nc(N)c4n3)c2)CC1 | CYP2D6 | enzyme activity, inhibitor, luciferase |  | 10 µM | inhibition | -11.1% |
| CC[C@@H]1CN(C(=O)NCC(F)(F)F)C[C@@H]1c1cnc2cnc3[nH]ccc3n12 |  |  | beagle dog, plasma | oral, 1 mg/kg, single dose | AUC(0-inf) | 582 ng·h/mL |
| Cc1ccc(C(CS(=O)(=O)c2ccccc2)=NN=C2N=C(c3ccc(Br)cc3)CS2)cc1 | WM 266-4 | cell growth or viability, MTT |  | 1.6 µg, 48 h | viability | 55.1% |
| Nc1nc(N)c2nc(C(=O)NCc3ccccc3)cnc2n1 | CYP2D6 | enzyme activity, inhibitor, luciferase |  | 10 µM | inhibition | 105% |
| Cc1ccc(C(CS(=O)(=O)c2ccccc2)=NNc2nc(-c3ccc(OCCCCOc4ccc(-c5csc(NN=C(CS(=O)(=O)c6ccccc6)c6ccc(C)cc6)n5)cc4)cc3)cs2)cc1 | WM 266-4 | cell growth or viability, MTT |  | 1.6 µg, 48 h | viability | 64.3% |
| COc1cc2c3c(n(CCCN4CCOCC4)c(=O)c2cc1OC)-c1cc2c(cc1C3=O)OCO2 |  |  | male beagle dog, plasma | intravenous, 10 mg/m², infusion | AUC(0-inf) | 383 ng·h/mL |
